According to publication PMC13424379 (Fundamental Research, 2024):

Columns and labels:
[1] = system: Tg (fli1a: EGFP) zebrafish; test: Zebrafish vascular injury model; type: in vivo; conditions: for dose relation of the ameliorative effect on vascular injury: different concentrations, PTK787 model
Outline: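 Tg(fli1a:EGFP) embryos at 24 hpf were dechorionated with 1 mg·mL⁻¹ protease E and placed 10 per well, 3 wells per group, in fish water (NaCl/KCl/CaCl2/MgSO4). Groups were vehicle (0.1% DMSO), 0.2 µg·mL⁻¹ PTK787, PTK787 plus 0.2 mg·mL⁻¹ aspirin, and PTK787 plus test compound. Exposure lasted 24 h at 28.5 °C on a 14/10 h light/dark cycle. ISV development was observed and ISV length measured.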

T1R2 = molecular target: T1, T1R2 (Homo sapiens, UniProt Q8TE23); test: T1R2-HEMT biosensor interaction, dissociation constant; type: binding
T1 sequence (Q8TE23 20-839): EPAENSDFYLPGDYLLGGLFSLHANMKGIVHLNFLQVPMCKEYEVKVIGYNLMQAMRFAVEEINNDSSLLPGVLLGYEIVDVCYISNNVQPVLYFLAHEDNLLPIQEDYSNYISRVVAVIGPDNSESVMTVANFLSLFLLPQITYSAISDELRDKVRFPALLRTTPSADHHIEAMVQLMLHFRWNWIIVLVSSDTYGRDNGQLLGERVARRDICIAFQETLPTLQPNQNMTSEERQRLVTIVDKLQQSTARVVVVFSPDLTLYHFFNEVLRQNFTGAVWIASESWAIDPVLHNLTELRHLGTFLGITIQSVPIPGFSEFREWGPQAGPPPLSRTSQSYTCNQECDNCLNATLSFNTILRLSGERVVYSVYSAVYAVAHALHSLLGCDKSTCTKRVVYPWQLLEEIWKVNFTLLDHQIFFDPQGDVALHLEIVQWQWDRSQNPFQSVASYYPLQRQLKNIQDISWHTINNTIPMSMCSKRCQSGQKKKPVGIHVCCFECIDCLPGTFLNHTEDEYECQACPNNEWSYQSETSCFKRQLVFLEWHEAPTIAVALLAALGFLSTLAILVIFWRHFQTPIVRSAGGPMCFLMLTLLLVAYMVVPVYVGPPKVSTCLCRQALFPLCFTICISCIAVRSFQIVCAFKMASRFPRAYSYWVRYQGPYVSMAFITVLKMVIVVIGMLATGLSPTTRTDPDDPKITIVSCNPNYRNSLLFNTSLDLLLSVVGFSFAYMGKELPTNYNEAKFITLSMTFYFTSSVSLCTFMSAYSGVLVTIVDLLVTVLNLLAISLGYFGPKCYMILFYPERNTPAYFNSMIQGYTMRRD
Outline: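 Recombinant T1R2 and T1R3 proteins (100 μg·mL⁻¹) were immobilised on an AlGaAs/GaAs HEMT chip at 4 °C. Test compounds in 0.5% DMSO were applied at eleven concentrations from 0.1 pmol·L⁻¹ to 1 mmol·L⁻¹. KD was derived by a linear fit of [C]/ΔI against [C], where ΔI is the current change and ΔImax the saturated current change.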

T1R3 = molecular target: T2, T1R3 (Homo sapiens, UniProt Q7RTX0); test: T1R3-HEMT biosensor interaction, dissociation constant; type: binding
T2 sequence (Q7RTX0 21-852): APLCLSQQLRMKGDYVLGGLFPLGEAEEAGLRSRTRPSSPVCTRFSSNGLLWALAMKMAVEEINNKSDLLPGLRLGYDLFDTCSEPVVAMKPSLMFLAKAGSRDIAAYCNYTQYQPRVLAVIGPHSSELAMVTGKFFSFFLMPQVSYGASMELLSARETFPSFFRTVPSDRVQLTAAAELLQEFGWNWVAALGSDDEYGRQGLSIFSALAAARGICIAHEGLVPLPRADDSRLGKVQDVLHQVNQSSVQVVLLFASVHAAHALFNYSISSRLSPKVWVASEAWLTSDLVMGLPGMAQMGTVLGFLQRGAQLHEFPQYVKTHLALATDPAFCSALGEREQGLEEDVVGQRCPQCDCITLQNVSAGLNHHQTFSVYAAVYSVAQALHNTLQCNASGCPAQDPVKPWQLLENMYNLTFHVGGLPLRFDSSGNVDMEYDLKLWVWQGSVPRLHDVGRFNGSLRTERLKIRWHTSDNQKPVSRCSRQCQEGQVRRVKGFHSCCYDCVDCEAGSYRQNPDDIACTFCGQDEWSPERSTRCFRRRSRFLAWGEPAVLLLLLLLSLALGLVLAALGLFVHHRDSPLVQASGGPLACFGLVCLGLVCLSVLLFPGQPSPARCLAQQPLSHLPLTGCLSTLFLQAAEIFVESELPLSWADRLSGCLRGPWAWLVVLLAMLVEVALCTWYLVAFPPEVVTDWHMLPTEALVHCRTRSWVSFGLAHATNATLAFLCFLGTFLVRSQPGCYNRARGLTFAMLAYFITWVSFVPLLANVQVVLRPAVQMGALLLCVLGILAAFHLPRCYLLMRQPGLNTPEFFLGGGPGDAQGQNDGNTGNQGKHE

Tg (mpx: EGFP) zebrafish = test: Zebrafish immunocompromised model; type: in vivo; conditions: for immune enhancement (number of neutrophils): compared to the model group
[2] = 25 µM·L^−1, with 0.2 µg·mL^−1 PTK787, compared with the model group

## Clc1ccc(Nc2nnc(Cc3ccncc3)c3ccccc23)cc1 [PTK787, Vatalanib (PTK787) 2HCl, reference compound]
[1]; 0.2 µg·mL^−1, compared with the control group, 24 h exposure
  total length of ISVs: significantly reduce
[1]; 0.2 µg·mL^−1, zebrafish embryos
  teratogenicity: not teratogenic

## C=C1CCC[C@]2(C)C=C3OC(=O)C(C)=C3C[C@@H]12 [atractylenolide I]
T1R2
  Kd: 1060 pM
[1]; 50 µM·L^−1, with 0.2 µg·mL^−1 PTK787, compared with the model group
  effect on ISVs: significantly promote ISVs
[1]
  dose relation of the ameliorative effect on vascular injury: dose-dependent effects
T1R3
  Kd: 88.2 pM

## COc1ccc(-c2coc3cc(O)ccc3c2=O)cc1O [calycosin]
T1R2
  Kd: 1.7 pM
Tg (mpx: EGFP) zebrafish; 50 µM·L^−1, with 100 µg·mL^−1 vinorelbine
  immune enhancement (number of neutrophils): immune-enhancing effect
[1]; [2]
  effect on ISVs: significantly promote ISVs
[1]
  dose relation of the ameliorative effect on vascular injury: stronger at a low dose
T1R3
  Kd: 641 pM

## C[C@@H]1CC[C@@]2(OC1)O[C@H]1C[C@H]3[C@@H]4CC=C5C[C@@H](O)C[C@@H](O)[C@]5(C)[C@H]4CC[C@]3(C)[C@H]1[C@@H]2C [ruscogenin]
T1R2
  Kd: 52500 pM
Tg (mpx: EGFP) zebrafish; 100 µM·L^−1, with 100 µg·mL^−1 vinorelbine
  immune enhancement (number of neutrophils): immune-enhancing effect
[1]; [2]
  effect on ISVs: significantly promote ISVs
[1]
  dose relation of the ameliorative effect on vascular injury: stronger at medium and high doses
T1R3
  Kd: 217 pM

## CCC1=C[C@@H]2CN(C1)Cc1c([nH]c3ccccc13)[C@@](C(=O)OC)(c1cc3c(cc1OC)N(C)[C@H]1[C@@](O)(C(=O)OC)[C@H](OC(C)=O)[C@]4(CC)C=CCN5CC[C@]31[C@@H]54)C2 [vinorelbine, Vinorelbine, reference compound]
Tg (mpx: EGFP) zebrafish; 100 µg·mL^−1, model construction
  number of neutrophils in the zebrafish tail: significantly reduced
